Assay outcomes: PubChem, The Scripps Research Institute Molecular Screening Center
Shown are actives, neighbours in structure and some others; about 1.1% of the full set was active somewhere.
LYPLA1 inh – blocks human lysophospholipase 1, a PME1 counter-screen; AID 2174; 320,000 compounds, 0.16% hits; O75608; inhibition, % at 5.9 µM; recombinant LYPLA1, FP-Rh probe fluorescence polarization;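 active = inhibition above the mean of all tested compounds plus 3 SD, set per campaign, cut at about 14% in these data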;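 also: inhibitors block serine hydrolase probe labeling of LYPLA1 so polarization falls; 0% = enzyme with DMSO and 100% = wells lacking LYPLA1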
LYPLA2 inh – counter-screen for PME1 inhibitors: inhibitors of human LYPLA2; O95372; recombinant LYPLA2, FP-Rh probe fluorescence polarization; inhibition, % at 5.9 µM; 320,000 compounds, 0.38% hits; AID 2177;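 active = inhibition above the screen-wide mean plus 3 SD, limit set per campaign, cut at about 26% in these data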;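 also: 0% = LYPLA2 with DMSO and 100% = wells lacking LYPLA2 enzyme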
Target sequence (O95372 whole entry, looked up): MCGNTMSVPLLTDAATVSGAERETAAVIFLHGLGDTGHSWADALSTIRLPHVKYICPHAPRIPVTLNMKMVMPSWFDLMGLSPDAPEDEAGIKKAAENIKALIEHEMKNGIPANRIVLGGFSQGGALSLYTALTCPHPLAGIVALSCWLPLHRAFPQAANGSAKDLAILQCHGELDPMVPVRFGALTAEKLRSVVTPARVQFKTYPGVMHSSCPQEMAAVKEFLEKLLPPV
PREPL inhibitor – inhibits the human prolyl oligopeptidase-like enzyme. 320,000 compounds, 0.68% hits. recombinant PREPL, fluorescence polarization activity-based probe. inhibition, % at 5.96 µM; in the data active = inhibition above about 43%;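 also: 0% = enzyme with DMSO and 100% = wells lacking enzyme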
proCasp7 act – counter-screen: procaspase-7 (human) activation; activation, % at 8.5 µM; P55210; 330,000 compounds, 0.093% hits; recombinant procaspase-7, Ac-DEVD-pNA absorbance 405 nm; D23A/D198A/D206A triple mutant, cannot self-cleave; scale: DMSO 0, 5 µM enzyme 100;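 active = percent activation above the screen-wide mean plus 3 SD, cut at about 25% in these data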
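Assay system: Uncleavable procaspase-7 mutant enzyme | Input: 2 µM procaspase-7 mutant as dispensed | Timing: 1 h compound preincubation, 2 h substrate cleavage, 25 °C | Repeats: One well per compound | Control set: DMSO wells as 0%, DMSO with 5 µM added PC-7 as 100% | Technique: Epi-absorbance of released pNA at 405 nm, two timepoints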
procasp3 activ – procaspase-3 (human) activation | P42574 | recombinant procaspase-3 D3A, Ac-DEVD-pNA absorbance 405 nm | activation, % at 8.5 µM | 330,000 compounds, 0.11% hits | AID 463141;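 active = activation above the mean of all tested compounds plus 3 SD, cut at about 21% in these data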;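 also: 0% = DMSO alone and 100% = DMSO wells spiked with extra 5 µM PC-3 D3A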
Target sequence (P42574 whole entry D9A/D28A/D175A): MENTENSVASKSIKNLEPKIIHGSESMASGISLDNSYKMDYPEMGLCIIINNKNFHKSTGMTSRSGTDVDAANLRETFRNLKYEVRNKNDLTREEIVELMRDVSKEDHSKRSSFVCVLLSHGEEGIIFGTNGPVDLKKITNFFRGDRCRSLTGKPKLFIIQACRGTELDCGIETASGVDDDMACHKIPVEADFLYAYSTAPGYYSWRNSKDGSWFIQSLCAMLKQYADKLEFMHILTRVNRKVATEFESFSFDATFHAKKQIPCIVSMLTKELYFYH
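material = Procaspase-3 D3A mutant | probe or stimulus = Ac-DEVD-pNA | compound = single dose, 8.5 µM nominal compound, 0.8% DMSO | timing = 1 h preincubation, 2 h reaction | measured by = 405 nm absorbance of p-nitroaniline, reads at 0 and 120 min | benchmarks = DMSO-only low control, 5 µM PC-3 D3A high control | repeats = singlicate, each compound tested once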
* = called active by the depositor; . = no result given.

SMILES	LYPLA1 inh	LYPLA2 inh	PREPL inhibitor	proCasp7 act	procasp3 activ
O=C(NCc1ccco1)c1ccc2c(c1)C(=O)N(Cc1ccccc1)C2=O	0	4	18	0	7
Cc1cc(N=Nc2ccc(C)c(N=Nc3cc(C)c(N)cc3N)c2)c(N)cc1N	0	-1	70*	1	-3
C#CCOCCOCCOCCNc1nc(N2CCN(C(=O)CCCCCCCCCCNC(=O)[C@H](CCC(=O)O)n3cc(CCCCCN)nn3)CC2)nc(N2CCN(C(=O)CCCCCCCCCCNC(=O)[C@@H]([C@H](C)O)n3cc(C)nn3)CC2)n1	1	7	-2	-4	2
COc1cc([C@@H]2Oc3cc(C4Oc5cc(O)cc(O)c5C(=O)[C@H]4O)ccc3O[C@H]2CO)ccc1O (stereo partly drawn)	-3	50*	12	3	-1
COc1ccccc1N1N=C(C(=O)c2ccccc2)C2C(=O)N(c3ccc(Br)cc3)C(=O)C21 (stereo not drawn)	-2	-7	-3	9	5
O=C(c1cc([N+](=O)[O-])ccc1Cl)N1CCN(c2ccc(F)cc2)CC1	0	3	45*	-2	8
COc1ccc(OCCOC(=O)CN2C(=O)NC3(CCCC3)C2=O)cc1	0	-2	7	0	-8
CC(C)(C)c1cnnn1-c1ccc(/C=N/Nc2ccc([N+](=O)[O-])cc2)cc1	-10	26*	13	-23	-18
CCCCn1c(NC(=O)c2ccc(F)cc2)c(C#N)c2nc3ccccc3nc21	60*	61*	34	-5	3
Cc1cccc(NC(=O)CN2C(=O)S/C(=C\c3ccc(O)c([N+](=O)[O-])c3)C2=O)c1	1	81*	18	-2	-1
COc1ccc(C2CC(c3ccccc3Br)=NN2c2ccc(S(N)(=O)=O)cc2)cc1 (stereo not drawn)	.	.	.	16	21
Cc1ccc(S(=O)(=O)NCC(=O)N2CCN(S(=O)(=O)c3ccc(Cl)cc3)CC2)cc1C	3	2	0	14	-1
COc1ccc(N(CC(=O)NCCc2ccccc2)C(=O)CCC(=O)Nc2nccs2)cc1	2	1	-9	2	-3
O=C(O)C[C@H]1c2ccc(C(F)(F)F)cc2S(=O)(=O)N1C1CCCCC1	-5	-5	9	4	-3
Cc1ccc(CN2C(=O)/C(=C\c3ccc(C(=O)NCc4cccnc4)cc3)Oc3ccccc32)cc1	-2	-9	-5	25	27*
CC(Oc1ccc(Br)cc1)C(=O)NCCCN1CCCC1=O (stereo not drawn)	.	.	19	2	-5
NC(=O)c1ccc(Oc2ccc3ccc(=O)oc3c2)c([N+](=O)[O-])c1	7	38*	11	1	-2
Cc1cc(C)n(CCC(=O)N2CCCC(N3CCN(c4cccc(Cl)c4)CC3)C2)n1 (stereo not drawn)	2	6	14	-2	-5
COCCn1c(=O)[nH]c2cc(C(=O)Nc3cccc(C(C)=O)c3)ccc2c1=O	-10	12	-6	-4	2
CCCc1cc(=O)oc2c(C)c(OCC(=O)N3CCC(C(=O)O)(c4ccccc4)CC3)ccc12	-1	5	7	3	0
COc1ccc(C)cc1NCc1cc(=O)oc2cc(-c3ccccc3)c(O)cc12	2	-1	5	11	4
Cc1ccc(S(=O)(=O)N2CCC[C@H]2C(=O)NCc2ccccc2Cl)cc1	.	.	5	-4	-2
Cc1c(N=c2c(=O)c3ccccc3c2=O)c(=O)n(-c2ccccc2)n1C	0	-1	43*	-2	1
CC(C(=O)Nc1ccc([N+](=O)[O-])cc1)N1CCN(C/C=C/c2ccccc2)CC1 (stereo not drawn)	-1	31*	8	-5	8
NC(=S)NC(c1ccccc1)c1ccncc1 (stereo not drawn)	0	-1	-6	-8	-8
SMILES	LYPLA1 inh	LYPLA2 inh	PREPL inhibitor	proCasp7 act	procasp3 activ
C/C(=N\NC(=O)c1ccc(Br)cc1)C1C(=O)c2ccccc2C1=O	18*	1	5	4	-3
C#CCOCCOCCOCCNc1nc(N2CCN(C(=O)C(Cc3cc4ccccc4[nH]3)n3cc(C(N)Cc4ccc(O)cc4)nn3)CC2)nc(N2CCN(C(=O)C(CCC(=O)O)n3cc(C(N)C(C)CC)nn3)CC2)n1 (stereo not drawn)	1	0	31	-8	-1
COc1ccc(OC)c(/C=N/NC(=O)c2cc3c(OC)cc(OC)cc3[nH]2)c1	-19	-23	36	23	3
Oc1ccc(CN2CCc3ccccc3C2)c2cccnc12	-1	-8	45*	-1	-8
Oc1c(C=Nc2cccc3cccnc23)sc2ccccc12	0	6	45*	-15	-9
O=C(COc1ccc2ccc(=O)oc2c1)Nc1cc([N+](=O)[O-])ccc1F	0	4	8	3	6
O=C(N/N=C/c1ccco1)/C(=C/c1cccc([N+](=O)[O-])c1)NC(=O)c1ccccc1	0	9	47*	3	9
C#Cc1ccc([C@@H]2C=C(C(=O)N3CCN(Cc4ccc5c(c4)OCO5)CC3)O[C@H](OCCCCO)C2)cc1	0	-3	45*	-8	7
COCCn1nnnc1CN(CCc1ccccc1)Cc1cc2cc(OC)ccc2[nH]c1=O	2	1	54*	-27	-14
O=C(Cc1coc2cc3c(cc12)CCC3)NCC1(N2CCCCC2)CCCCC1	-4	-4	46*	-7	1
COc1cc([N+](=O)[O-])ccc1NC(=O)COC(=O)C1=NN(c2ccccc2)C(=O)CC1	.	.	8	-4	3
Cc1ccccc1NS(=O)(=O)c1ccc(C(=O)NCC(C)(C)N2CCOCC2)cc1	-3	0	4	12	0
N#Cc1c2c(c(-n3cnc4ccccc43)n3c1nc1ccccc13)CCC2	3	2	12	-5	5
Cc1ccc(SCc2nc3ccccc3n2CC(=O)Nc2ccccc2)cc1	-4	-8	53*	-1	1
Cc1cc2cc(CNC(=O)c3cc4ccccc4o3)ccc2n1C	1	5	65*	2	4
Cc1ccc2c(c1)[nH]c1c(N3CCN(Cc4ccccc4)CC3)ncnc12	-1	-2	55*	8	-5
c1cc2c3c(cccc3c1)NC1(CCCCCC1)N2	-6	-3	52*	-10	11
NC(=S)Nc1cccc2cccnc12	2	9	16	-2	2
O=C(NCc1nnnn1-c1ccc(F)c(F)c1)C(=O)c1c[nH]c2ccccc12	3	2	-17	3	-6
Cc1nc(C(=O)NC2CCCCC2)sc1C1(C)CC(c2cccnc2)=NO1 (stereo not drawn)	-3	26*	5	9	4
COc1ccc(N=CC2=C(Nc3ccc(OC)cc3)c3c(C)nn(-c4ccccn4)c3CC2)cc1	50*	49*	72*	-22	-21
Cc1cccc(NC(=O)C2CCN(C(=O)N3CCOc4ccccc43)CC2)c1C	-1	1	6	5	4
